Published values from different studies.
Each line is one published result; the experiments were not run side by side.
Matrix: plasma
Route: oral

| Structure (SMILES) | host | dose | setting | Cmax |
| --- | --- | --- | --- | --- |
| CC(C)n1cc(C#N)c2cc(-n3cc(C(=O)O)cn3)ccc21 | human | 200 mg | single dose, fed | 5400 ng/mL |
| CCn1c(=O)c(-c2cc(NC(=O)Nc3ccccc3)c(F)cc2Br)cc2cnc(NC)cc21 | human | 150 mg | single dose, patients | 502 ng/mL |
| COc1cc(C(=O)NC2CCN(C)CC2)c(F)cc1Nc1ncc(C(F)(F)F)c(Oc2cccc3c2C(=O)N(C)C3)n1 | human | 25 mg | multiple doses, once daily, steady state, patients | 405 nM |
| CC(C)(O)c1ccccc1-c1ccc2[nH]c(/C=C/c3ccc(C(F)(F)F)cc3)nc2c1 | male human | 2 mg | single dose, fasted, healthy volunteers | 7.66 ng/mL |
| CO[C@H]1CC[C@H](N2C(=O)CNc3ncc(-c4ccc(C(C)(C)O)nc4)nc32)CC1 | human | 15 mg | patients | 97.4 ng/mL |
| COc1ccc([C@@H]2CN(C(=O)[C@@H](O)CO)C[C@@]2(C)[C@@H](C)O)cc1OC1CN(c2ccc(C)cn2)C1 | human | 1.5 mg | single dose, healthy volunteers | 76.5 ng/mL |
| CCc1nc2c(C)cc(N3CCN(CC(=O)N4CC(O)C4)CC3)cn2c1N(C)c1nc(-c2ccc(F)cc2)c(C#N)s1 | human | 150 mg | single dose, fed, healthy volunteers | 1400 ng/mL |
| COCCOc1cnc2ccn([C@H](C)c3nnc4c(F)cc(-c5cnn(C)c5)cn34)c(=O)c2c1 | human | 300 mg | multiple doses, once daily, patients | 4140 ng/mL |
| Cn1cc(-c2ccc(S(=O)(=O)[C@@H]3C[C@@H](C(=O)NC4(C#N)CC4)N(C(=O)C4(C(F)(F)F)CC4)C3)c(C(F)(F)F)c2)cn1 | human | 100 mg | single dose, fasted, healthy volunteers | 516 ng/mL |
